# Laboratory results reported in ChEMBL document CHEMBL1955822, “Camptothecin (CPT) directly binds to human heterogeneous nuclear ribonucleoprotein A1 (hnRNP A1) and inhibits the hnRNP A1/topoisomerase I interaction” (Bioorg Med Chem, 2011).
# The source made the active and inactive calls. The calls are words filed in the database; no cut-off is given here.
# How the values were obtained:
# [1] = system: Drosophila melanogaster; test: Growth inhibition of Drosophila melanogaster expressing Hrb87F mutant KG02089 assessed as reduction in eclosion rate at 25 uM after 15 days; type: functional, organism-based
# In short: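 Eggs of Hrb87F KG02089 mutant and CantonS wild-type immersed in 25 µM drug or DMSO in 4% EtOH/5% DMSO vehicle. Adults emerging within 15 days counted. Rate = N(mutant)/N(WT) × 100%. Means ± S.E. of three independent experiments.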
# [2] = biological target: T1, Heterogeneous nuclear ribonucleoprotein A1 (Homo sapiens, UniProt P09651); test: Binding affinity to human hnRNP A1 expressed in HeLa cells after 16 hrs by avidin-agarose bead pull down assay; type: cell-based
# T1 sequence (P09651 whole entry): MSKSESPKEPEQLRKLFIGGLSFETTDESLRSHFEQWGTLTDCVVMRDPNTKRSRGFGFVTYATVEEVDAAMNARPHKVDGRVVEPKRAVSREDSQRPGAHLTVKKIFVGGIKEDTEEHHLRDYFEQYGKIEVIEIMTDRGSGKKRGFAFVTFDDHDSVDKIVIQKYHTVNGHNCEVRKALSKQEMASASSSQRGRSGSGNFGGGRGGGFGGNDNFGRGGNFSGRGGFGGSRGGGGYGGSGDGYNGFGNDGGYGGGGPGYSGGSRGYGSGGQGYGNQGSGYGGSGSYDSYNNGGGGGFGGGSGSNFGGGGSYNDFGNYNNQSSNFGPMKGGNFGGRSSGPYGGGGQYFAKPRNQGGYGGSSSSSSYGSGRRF
# In short: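 HeLa cells grown in DMEM/10% FCS, 37 °C, 5% CO2; 10^7 cells lysed 1 min in Tris pH 8.0/NaCl/EDTA/0.5% Triton-X; supernatant precleared on avidin-agarose, then 16 h at 4 °C with biotinylated CPT probe (1 mM stock, 1:10 into lysate) or DMSO; avidin-agarose capture 1 h at 4 °C, PBS washes, SDS-PAGE, anti-hnRNP A1 western blot with chemiluminescence.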
# [3] = biological target: T1, Heterogeneous nuclear ribonucleoprotein A1; test: Binding affinity to recombinant GST-tagged human hnRNP A1 expressed in Escherichia coli after 16 hrs by avidin-agarose bead pull down assay
# In short: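 Lysate of E. coli expressing hnRNP A1-GST made by sonication in Tris pH 8.0/150 mM NaCl/EDTA/PMSF. Precleared on avidin-agarose, then mixed with biotinylated CPT probe (1 mM stock, 1:10) or DMSO for 16 h at 4 °C. Bound material captured 1 h on avidin-agarose, washed five times in PBS, run on 15% SDS-PAGE and immunoblotted for hnRNP A1.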
# [4] = biological target: T1, Heterogeneous nuclear ribonucleoprotein A1; test: Binding affinity to recombinant GST-tagged human hnRNP A1 expressed in Escherichia coli using QCM biosensor by Scatchard plot analysis
# In short: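 Quartz crystal microbalance with GST-affinity-purified hnRNP A1-GST immobilised on gold electrode; cuvette of PBS–10% DMSO at 25 °C; CPT injected at final 12.5–250 nM; frequency change monitored; Langmuir and Scatchard plots; means ± S.E. of three independent experiments.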
# [5] = biological target: T1, Heterogeneous nuclear ribonucleoprotein A1; test: Inhibition of recombinant GST-tagged human hnRNP A1/his-tagged top1 cap region interaction expressed in Escherichia coli by SPR biosensor analysis
# In short: (§1)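 Biacore SPR, CM5 chip with His-tagged top I cap region (215–433) amine-coupled at pH 5, about 10,000 RU. hnRNP A1-GST injected at various concentrations with or without CPT in HBS-EP/5% DMSO, 20 µl/min, 25 °C. Data analysed by Langmuir and Lineweaver-Burk plots under a non-competitive inhibition model.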
# [6] = biological target: T1, Heterogeneous nuclear ribonucleoprotein A1; test: Noncompetitive inhibition of recombinant GST-tagged human hnRNP A1 binding to recombinant His-tagged top1 cap region by SPR biosensor analysis; in short: as §1
# [7] = system: Drosophila melanogaster; test: Growth inhibition of Drosophila melanogaster expressing Hrb87F mutant KG02089 assessed as reduction in eclosion rate after 15 days; type: functional, organism-based
# In short: (§2)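 Drosophila eggs from 20 adults (laid over 24 h) immersed in 250 µl CPT at 0, 5, 12.5, 25 or 50 µM in 4% EtOH/5% DMSO. Adults emerging within 15 days counted. Eclosion rate = N(µM)/N(0 µM) × 100%, compared with wild-type CantonS. Means ± S.E. of three independent experiments.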
# [8] = system: Drosophila melanogaster; test: Growth inhibition of Drosophila melanogaster expressing Hrb87F mutant BG02743 assessed as reduction in eclosion rate after 15 days; type: functional, organism-based; in short: as §2
# [9] = system: Drosophila melanogaster; test: Growth inhibition of 7 day-old Drosophila melanogaster pupa expressing Hrb87F mutant KG02089 at 25 to 50 uM after 15 days; type: functional, organism-based
# In short: (§3)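 Drosophila eggs from 20 adults (laid over 24 h) immersed in 250 µl CPT at 0, 5, 12.5, 25 or 50 µM in 4% EtOH/5% DMSO. Development and pupal phenotype followed at 5, 7 and 14 days after dosing. Wild-type CantonS served as reference.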
# [10] = system: Drosophila melanogaster; test: Growth inhibition of 7 day-old Drosophila melanogaster pupa expressing Hrb87F mutant BG02743 at 25 to 50 uM after 15 days; type: functional, organism-based; in short: as §3
# [11] = biological target: T1, Heterogeneous nuclear ribonucleoprotein A1; test: Inhibition of recombinant GST-tagged human hnRNP A1/his-tagged top1 cap region interaction expressed in expressed in Escherichia coli assessed as pBR322 DNA relaxation after 30 mins by agarose gel electrophoresis
# In short: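 Calf thymus topoisomerase I (2 U) incubated with 1 µg supercoiled pBR322 in Tris pH 8/KCl/MgCl2/DTT/spermidine/BSA, with or without 100 µM CPT or 0.5 µM hnRNP A1-GST, for 30 min at 37 °C. Reaction stopped with SDS at 75 °C, then proteinase K digestion. Products run on 1% agarose gel and stained with EtBr.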
compound,measurement,setting,value
COc1cccc2c1C(=O)c1c(O)c3c(c(O)c1C2=O)C[C@@](O)(C(=O)CO)C[C@@H]3O[C@H]1C[C@H](N)[C@H](O)[C@H](C)O1,growth inhibition (GI),[1],inactive
CCc1c2c(nc3ccc(OC(=O)N4CCC(N5CCCCC5)CC4)cc13)-c1cc3c(c(=O)n1C2)COC(=O)[C@]3(O)CC,growth inhibition (GI),[1],inactive
CC(=O)O[C@H]1C(=O)[C@@]2(C)[C@H]([C@H](OC(=O)c3ccccc3)[C@]3(O)C[C@H](OC(=O)[C@H](O)[C@@H](NC(=O)c4ccccc4)c4ccccc4)C(C)=C1C3(C)C)[C@]1(OC(C)=O)CO[C@@H]1C[C@@H]2O,growth inhibition (GI),[1],inactive
CC[C@@]1(OC(=O)CCCCCNC(=O)CCCC[C@@H]2SC[C@@H]3NC(=O)N[C@@H]32)C(=O)OCc2c1cc1n(c2=O)Cc2cc3ccccc3nc2-1,Activity,[2],Active
same,Activity,[3],Active
BLEOMYCIN,growth inhibition (GI),[1],inactive
CC[C@@]1(O)C(=O)OCc2c1cc1n(c2=O)Cc2cc3ccccc3nc2-1 [CAMPTOTHECIN],Bmax,[4],67 pg/mm2
same,Kd,[4],82.7 nM
same,inhibition,[5],Active
same,inhibition,[6],Active
same,growth inhibition (GI),[7],Dose-dependent effect
same,growth inhibition (GI),[8],Dose-dependent effect
same,growth inhibition (GI),[9],Active
same,growth inhibition (GI),[10],Active
same,inhibition,[11],Active
